# Measurements reported in ChEMBL document CHEMBL3421570, “Combinatorial Libraries As a Tool for the Discovery of Novel, Broad-Spectrum Antibacterial Agents Targeting the ESKAPE Pathogens” (J Med Chem, 2015).
# Calls of active or inactive are those of the source. No cut-off for these calls is given here.
# Experiments:
# [1] = test system: Klebsiella pneumoniae; test: Antimicrobial activity against Klebsiella pneumoniae assessed as inhibition of microbial growth at 45 uM after 24 hrs; type: functional, organism-based
# Method in brief: (§1)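 Broth microdilution single-concentration read: overnight cultures diluted 1:1000, compound in DMF (≤2.0%) added, 37°C for 24 h, growth inhibition scored visually by lack of turbidity; triplicate. Gram-positives grown in TSB, Gram-negatives in LB.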
# [2] = test system: Pseudomonas aeruginosa; test: Bactericidal activity against Pseudomonas aeruginosa after 24 hrs; type: functional
# [3] = Selectivity index, ratio of IC50 for human A549 cells to MIC for Klebsiella pneumoniae
# [4] = Induction of hemolysis in human RBC at 10 uM incubated for 15 mins; type: cell-based, Erythrocyte; conditions: red blood cells, read-out: Activity
# Method in brief: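 Human RBCs from whole blood, resuspended 20% v/v in HA buffer (NaCl, CaCl2), compound 10 μM, 15 min at 37°C. Centrifuged 5,500 g for 1 min, supernatant OD543 read. Percent hemolysis against DMF vehicle (0%) and 1.0% Triton X-100 (100%); triplicate.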
# [5] = Selectivity index, ratio of IC50 for human A549 cells to MIC for Staphylococcus aureus
# [6] = test system: Pseudomonas aeruginosa; test: Antimicrobial activity against Pseudomonas aeruginosa isolate 1420 assessed as inhibition of microbial growth at 2 uM in presence of 100 uM efflux pump inhibitor reserpine after 24 hrs; type: functional, organism-based
# [7] = test system: Enterobacter cloacae; test: Antimicrobial activity against Enterobacter cloacae assessed as inhibition of microbial growth after 24 hrs; type: functional
# Method in brief: (§2)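 Broth microdilution against multidrug-resistant clinical ESKAPE isolates. Overnight cultures (TSB for Gram-positives, LB for Gram-negatives) diluted 1:1000 in fresh medium, compound in DMF (≤2.0% DMF) added at decreasing concentrations, 37°C.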
# [8] = test system: Acinetobacter baumannii; test: Bactericidal activity against Acinetobacter baumannii after 24 hrs; type: functional
# [9] = test system: Staphylococcus aureus; test: Antibiofilm activity against Staphylococcus aureus incubated for 24 hrs followed by biofilm resuspension in PBS and measured after 24 hrs; type: functional
# Method in brief: (§3)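 Biofilms grown 24 h in 96-well plates from overnight cultures standardized to OD600 0.5 in fresh medium (human serum only for S. aureus; TSB for Gram-positives, LB for Gram-negatives). Medium then replaced with fresh medium containing a concentration range above and below MIC, 37°C overnight. After 24 h biofilm resuspended in PBS, serially diluted, plated in duplicate, CFU counted after 24 h at 37°C. Activity relative to untreated; three technical replicates; MBEC50 reported.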
# [10] = test system: Staphylococcus aureus; test: Effect on bacterial density of methicillin-resistant Staphylococcus aureus at MIC measured over 2 hrs period by time kill assay; type: functional, organism-based
# [11] = test system: Staphylococcus aureus; test: Ratio of MIC for Staphylococcus aureus measured after 8 cycle passage to MIC for wild type Staphylococcus aureus; type: functional
# [12] = test system: Acinetobacter baumannii; test: Antimicrobial activity against Acinetobacter baumannii assessed as inhibition of microbial growth after 24 hrs; type: functional; method in brief: as §2
# [13] = test system: Pseudomonas aeruginosa; test: Induction of spontaneous mutation in Pseudomonas aeruginosa at 2 to 10 MIC; type: functional, organism-based; conditions: 2 to 10 x MIC
# [14] = test system: Staphylococcus aureus; test: Antimicrobial activity against Staphylococcus aureus USA300 strain FPR3757 infected in mouse model of lethal peritonitis assessed as mouse survival at 2 uM, im dosed 1 hr post infection and measured after 5 days post infection; type: functional, organism-based
# Method in brief: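 Mice, six per group, infected i.p. with 1 × 10^8 CFU ml−1 S. aureus USA300 FPR3757 in PBS with 5% mucin. Compound given i.m. at 2 μM 1 h later; vehicle 45% w/v (2-hydroxypropyl)-β-cyclodextrin in water i.v.; vancomycin i.v. as control. Monitored twice daily for 5 days, pre-moribund animals euthanized. Survival compared by log-rank test.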
# [15] = test system: Klebsiella pneumoniae; test: Bactericidal activity against Klebsiella pneumoniae after 24 hrs; type: functional
# [16] = test system: Enterococcus faecium; test: Antimicrobial activity against Enterococcus faecium assessed as inhibition of microbial growth after 24 hrs; type: functional; method in brief: as §2
# [17] = test system: Klebsiella pneumoniae; test: Antibiofilm activity against Klebsiella pneumoniae incubated for 24 hrs followed by biofilm resuspension in PBS and measured after 24 hrs; type: functional; method in brief: as §3
# [18] = test system: Staphylococcus aureus; test: Bactericidal activity against methicillin-resistant Staphylococcus aureus assessed as cell survival recovery at MIC measured after drug wash out after 120 mins by time kill assay; type: functional
# Method in brief: (§4)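 MRSA from stationary phase was regrown 3 h in TSB and seeded at OD600 0.5. […] After 120 min, cells were centrifuged and washed, serially diluted and plated for CFU. Percent recovery is relative to no-drug controls.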
# [19] = Selectivity index, ratio of IC50 for human A549 cells to MIC for Pseudomonas aeruginosa
# [20] = test system: Enterobacter cloacae; test: Induction of spontaneous mutation in Enterobacter cloacae at 2 to 10 MIC; type: functional, organism-based
# [21] = test system: Pseudomonas aeruginosa; test: Antimicrobial activity against Pseudomonas aeruginosa assessed as inhibition of microbial growth after 24 hrs; type: functional; method in brief: as §2
# [22] = test system: A549; test: Cytotoxicity against human A549 cells after 48 hrs by MTT assay; type: cell-based; conditions: A549, 48 h
# Method in brief: (§5)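 A549 cells grown in F-12K with L-glutamine, 10% FBS, 1% penicillin-streptomycin, seeded at 1.0 × 10^5 ml−1, allowed to adhere 24 h (37°C, 5% CO2), then exposed to compound in 45% w/v (2-hydroxypropyl)-β-cyclodextrin vehicle for 48 h. MTT 4 h, formazan solubilized in DMSO, absorbance 540 nm. Percent recovery versus vehicle-only; IC50 derived; at least three independent experiments.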
# [23] = Cytotoxicity against human A549 cells assessed as cell viability recovery up to 125 uM after 48 hrs by MTT assay; type: cell-based; conditions: read-out: Activity; method in brief: as §5
# [24] = test system: Pseudomonas aeruginosa; test: Antimicrobial activity against Pseudomonas aeruginosa isolate 1420 assessed as inhibition of microbial growth at 2 uM after 24 hrs; type: functional, organism-based
# [25] = test system: Enterococcus faecium; test: Antimicrobial activity against Enterococcus faecium assessed as inhibition of microbial growth at 45 uM after 24 hrs; type: functional, organism-based; method in brief: as §1
# [26] = test system: Enterobacter cloacae; test: Antibiofilm activity against Enterobacter cloacae incubated for 24 hrs followed by biofilm resuspension in PBS and measured after 24 hrs; type: functional; method in brief: as §3
# [27] = test system: Staphylococcus aureus; test: Induction of spontaneous mutation in Staphylococcus aureus at 2 to 10 MIC; type: functional, organism-based
# [28] = Selectivity index, ratio of IC50 for human A549 cells to MIC for Enterococcus faecium
# [29] = test system: Acinetobacter baumannii; test: Antibiofilm activity against Acinetobacter baumannii incubated for 24 hrs followed by biofilm resuspension in PBS and measured after 24 hrs; type: functional; method in brief: as §3
# [30] = test system: Enterobacter cloacae; test: Bactericidal activity against Enterobacter cloacae after 24 hrs; type: functional
# [31] = test system: Staphylococcus aureus; test: Antimicrobial activity against Staphylococcus aureus assessed as inhibition of microbial growth after 24 hrs; type: functional; method in brief: as §2
# [32] = test system: Enterococcus faecium; test: Bactericidal activity against Enterococcus faecium after 24 hrs; type: functional
# [33] = test system: Staphylococcus aureus; test: Bactericidal activity against Staphylococcus aureus after 24 hrs; type: functional
# [34] = test system: Enterobacter cloacae; test: Antimicrobial activity against Enterobacter cloacae assessed as inhibition of microbial growth at 45 uM after 24 hrs; type: functional, organism-based; method in brief: as §1
# [35] = test system: Enterococcus faecium; test: Induction of spontaneous mutation in Enterococcus faecium at 2 to 10 MIC; type: functional, organism-based
# [36] = test system: Enterococcus faecium; test: Antibiofilm activity against Enterococcus faecium incubated for 24 hrs followed by biofilm resuspension in PBS and measured after 24 hrs; type: functional; method in brief: as §3
# [37] = test system: Klebsiella pneumoniae; test: Induction of spontaneous mutation in Klebsiella pneumoniae at 2 to 10 MIC; type: functional, organism-based
# [38] = Selectivity index, ratio of IC50 for human A549 cells to MIC for Enterobacter cloacae
# [39] = Selectivity index, ratio of IC50 for human A549 cells to MIC for Acinetobacter baumannii
# [40] = test system: Acinetobacter baumannii; test: Induction of spontaneous mutation in Acinetobacter baumannii at 2 to 10 MIC; type: functional, organism-based
# [41] = Cytotoxicity against human A549 cells assessed as cell viability recovery at 225 uM after 48 hrs by MTT assay; type: cell-based; conditions: read-out: Activity; method in brief: as §5
# [42] = test system: Acinetobacter baumannii; test: Antimicrobial activity against Acinetobacter baumannii assessed as inhibition of microbial growth at 45 uM after 24 hrs; type: functional, organism-based; method in brief: as §1
# [43] = test system: Pseudomonas aeruginosa; test: Antibiofilm activity against Pseudomonas aeruginosa incubated for 24 hrs followed by biofilm resuspension in PBS and measured after 24 hrs; type: functional; method in brief: as §3
# [44] = test system: Staphylococcus aureus; test: Bactericidal activity against methicillin-resistant Staphylococcus aureus at MIC measured after drug wash out after 120 mins by time kill assay; type: functional; method in brief: as §4
# [45] = test system: Staphylococcus aureus; test: Antimicrobial activity against Staphylococcus aureus assessed as inhibition of microbial growth at 45 uM after 24 hrs; type: functional, organism-based; method in brief: as §1
# [46] = test system: Pseudomonas aeruginosa; test: Antimicrobial activity against Pseudomonas aeruginosa assessed as inhibition of microbial growth at 45 uM after 24 hrs; type: functional, organism-based; method in brief: as §1
# [47] = test system: Klebsiella pneumoniae; test: Antimicrobial activity against Klebsiella pneumoniae assessed as inhibition of microbial growth after 24 hrs; type: functional; method in brief: as §2
structure (smiles),measurement,setting,value
CCCCCCCN1C(=N)N(CCCC[C@H]2CNC(=N)N2CCc2cccc(C(F)(F)F)c2)C[C@@H]1CCCC,growth inhibition (GI),[1],Active
same,MBC90,[2],4 µM
same,Selectivity Index,[3],100
same,"hemolysis at 0.25 h, 10 µM",[4],0.34%
same,Selectivity Index,[5],100
same,growth inhibition (GI),[6],Active
same,MIC,[7],1.6 µM
same,MBC90,[8],3.1 µM
same,MBEC50,[9],14 µM
same,Activity,[10],inactive
same,Ratio,[11],2
same,MIC,[12],1.6 µM
same,Activity,[13],inactive
same,Activity,[14],Active
same,MBC90,[15],2.4 µM
same,MIC,[16],1.6 µM
same,MBEC50,[17],7 µM
same,Survival,[18],0.2%
same,Selectivity Index,[19],100
same,Activity,[20],inactive
same,MIC,[21],1.6 µM
same,IC50,[22],164 µM
same,viability at 48 h,[23],> 63%
same,growth inhibition (GI),[24],inactive
same,growth inhibition (GI),[25],Active
same,MBEC50,[26],13 µM
same,Activity,[27],inactive
same,Selectivity Index,[28],100
same,MBEC50,[29],15 µM
same,MBC90,[30],3.1 µM
same,MIC,[31],1.6 µM
same,MBC90,[32],1.9 µM
same,MBC90,[33],3.1 µM
same,growth inhibition (GI),[34],Active
same,Activity,[35],inactive
same,MBEC50,[36],39 µM
same,Activity,[37],inactive
same,Selectivity Index,[38],100
same,Selectivity Index,[39],100
same,Activity,[40],inactive
same,"viability at 48 h, 225 µM",[41],40%
same,growth inhibition (GI),[42],Active
same,MBEC50,[43],20 µM
same,fold change (FC),[44],2.5
same,growth inhibition (GI),[45],Active
same,growth inhibition (GI),[46],Active
same,MIC,[47],1.6 µM
